Measurements as given in ChEMBL document CHEMBL4033788, “Novel Ligustrazine-Based Analogs of Piperlongumine Potently Suppress Proliferation and Metastasis of Colorectal Cancer Cells in Vitro and in Vivo” (J Med Chem, 2018).
Active and inactive are the calls of the source. No cut-off for these calls is given here.

Key:
[1] = biological target: RAC-alpha serine/threonine-protein kinase (Homo sapiens) (UniProt P31749); test: Inhibition of TGF-beta1-induced AKT phosphorylation in human HCT116 cells after 48 hrs by Western blot analysis; format: cell-based
RAC-alpha serine/threonine-protein kinase (Homo sapiens), sequence (P31749 whole entry): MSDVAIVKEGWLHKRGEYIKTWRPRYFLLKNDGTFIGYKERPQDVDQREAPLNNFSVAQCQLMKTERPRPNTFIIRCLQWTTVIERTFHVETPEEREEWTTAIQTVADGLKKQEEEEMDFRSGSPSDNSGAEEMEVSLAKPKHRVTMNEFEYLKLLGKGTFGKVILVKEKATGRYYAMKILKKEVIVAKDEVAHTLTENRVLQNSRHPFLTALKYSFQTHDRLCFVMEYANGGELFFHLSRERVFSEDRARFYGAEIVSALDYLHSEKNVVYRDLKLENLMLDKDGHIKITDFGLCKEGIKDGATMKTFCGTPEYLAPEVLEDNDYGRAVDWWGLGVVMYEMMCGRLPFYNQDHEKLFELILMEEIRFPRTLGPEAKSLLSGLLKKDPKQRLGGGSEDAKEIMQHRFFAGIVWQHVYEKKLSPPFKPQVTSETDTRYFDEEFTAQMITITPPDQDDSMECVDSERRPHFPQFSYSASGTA
Summary of the method: (§1)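 HCT-116 cells treated with or without TGF-β1 (10 ng/mL) for 48 h, with or without test agent. Lysates (20 μg/lane) run on 7.5% SDS-PAGE and transferred to PVDF. Probed for p-Akt (Ser473), Akt, p-GSK-3β (S9), GSK-3β, E-cadherin, MMP-9 and β-actin, detected by ECL. Densitometry relative to β-actin or total protein. Three independent experiments.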

[2] = biological target: T1, Catenin beta-1 (Homo sapiens) (UniProt P35222); test: Inhibition of TGF-beta1-regulated increase in nuclear beta-catenin in human HCT116 cells at 2 to 50 nM after 48 hrs by Western blot analysis; format: cell-based
T1 sequence (whole entry): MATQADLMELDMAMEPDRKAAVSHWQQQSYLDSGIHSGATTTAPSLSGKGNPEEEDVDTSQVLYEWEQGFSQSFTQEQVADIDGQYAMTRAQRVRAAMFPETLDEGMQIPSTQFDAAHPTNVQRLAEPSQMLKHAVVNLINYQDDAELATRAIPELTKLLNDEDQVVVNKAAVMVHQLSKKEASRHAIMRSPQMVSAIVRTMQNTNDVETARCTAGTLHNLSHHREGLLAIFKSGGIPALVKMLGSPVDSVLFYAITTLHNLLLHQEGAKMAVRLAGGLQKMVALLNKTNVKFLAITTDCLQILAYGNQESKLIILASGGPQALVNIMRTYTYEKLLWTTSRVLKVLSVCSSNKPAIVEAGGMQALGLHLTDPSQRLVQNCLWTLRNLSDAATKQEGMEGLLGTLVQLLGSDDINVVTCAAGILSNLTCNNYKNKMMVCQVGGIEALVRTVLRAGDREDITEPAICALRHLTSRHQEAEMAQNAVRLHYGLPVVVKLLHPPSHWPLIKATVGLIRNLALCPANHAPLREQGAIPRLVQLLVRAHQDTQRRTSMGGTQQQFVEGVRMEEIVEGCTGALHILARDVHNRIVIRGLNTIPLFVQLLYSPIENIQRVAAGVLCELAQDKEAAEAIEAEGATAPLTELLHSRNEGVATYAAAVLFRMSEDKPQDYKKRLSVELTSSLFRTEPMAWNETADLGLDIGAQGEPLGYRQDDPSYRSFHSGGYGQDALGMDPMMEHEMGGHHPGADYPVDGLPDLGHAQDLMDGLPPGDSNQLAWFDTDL
Summary of the method: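 Cytoplasmic and nuclear β-catenin were measured by Western blot in HCT-116 cells given TGF-β1 (10 ng/mL) for 48 h, with or without compound, against 0.1% DMSO vehicle. Lysates (20 μg/lane) were run on 7.5% gels and transferred to PVDF, with Lamin A among the antibodies used. Blots were read by ECL and densitometry, n = 3 independent experiments.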

[3] = Induction of ROS accumulation in human CCD-841 cells at 1 to 10 uM up to 3 hrs by DCFH-DA staining-based fluorescence spectrometric analysis; format: cell-based; details: ccd-841, 3 h
Summary of the method: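 HCT-116 and CCD-841 cells treated in triplicate at 1, 5 and 10 μM for 1, 2 and 3 h. Intracellular ROS stained with DCFH-DA and fluorescence read on a microplate reader. Values expressed relative to DMSO control, from three separate experiments.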

Mus musculus [4] = test: Toxicity in BALB/c nude mouse assessed as reduction in body weight at 2.5 to 5 mg/kg, ip administered for 21 consecutive days; format: organism-based; details: in vivo
Summary of the method: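 Male BALB/c nude mice (3−5 weeks) inoculated sc with 1 × 10^7 HCT-116 cells; at tumour volume about 75 mm3 randomized (n = 8 per group) and dosed ip daily at 2.5 or 5 mg/kg for 21 consecutive days. Body weights monitored; liver, kidney, lung and heart inspected for size and morphology at sacrifice.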

HCT-116 [5] = test: Inhibition of IL-1beta-mediated adhesion of human rhodamine 123-labeled HCT116 cells to HUVEC after 1 hr by fluoresence assay; format: functional, cell-based
Summary of the method: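 HUVEC monolayers pretreated with or without IL-1β (1 ng/mL) for 4 h, then washed. Rhodamine 123-labeled HCT-116 cells added with vehicle or test agent (2, 10, 50 nM) at 37 °C for 1 h. Non-adherent cells washed off; percent adhered cells determined by fluorescence microscopy. Three separate experiments.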

[6] = Acute toxicity in ICR mouse assessed as survival rate at 400 mg/kg, ip administered for 14 days relative to control; format: organism-based; details: in vivo
HCT-116 [7] = test: Inhibition of TGF-beta1-induced increase in expression levels of vimentin protein in human HCT116 cells after 48 hrs by Western blot analysis; format: functional, cell-based
Summary of the method: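 HCT-116 cells (1 × 10^6/well, plated overnight) were exposed to TGF-β1 (10 ng/mL) for 48 h, with or without test compound; vehicle was 0.1% DMSO. Lysates (20 μg/lane) were run on 7.5% SDS-PAGE and blotted to PVDF, with primary antibody overnight at 4 °C and HRP/ECL detection. Band densities were normalised to β-actin across three independent experiments.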

[8] = Acute toxicity in ip dosed ICR mouse assessed as mortality after 14 days; format: organism-based; details: in vivo
Mus musculus [9] = test: Toxicity in BALB/c nude mouse xenografted with human HCT116 cells assessed as mortality at 2 to 4 mg/kg, ip administered thrice a week for 6 consecutive weeks; format: organism-based; details: in vivo
Summary of the method: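 Lung metastasis model: HCT-116 cells in serum-free medium injected into tail vein of BALB/c nude mice, then randomized and given vehicle or compound ip (1, 2 or 4 mg/kg) three times a week. Body weight recorded weekly, survival monitored (n = 6); mice sacrificed after 40 days and lungs examined by H&E histology.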

[10] = biological target: Glycogen synthase kinase-3 beta (Homo sapiens) (UniProt P49841); test: Inhibition of TGF-beta1-induced GSK-3beta phosphorylation in human HCT116 cells after 48 hrs by Western blot analysis; format: cell-based; summary of the method: as §1
Glycogen synthase kinase-3 beta (Homo sapiens), sequence (P49841 whole entry, looked up): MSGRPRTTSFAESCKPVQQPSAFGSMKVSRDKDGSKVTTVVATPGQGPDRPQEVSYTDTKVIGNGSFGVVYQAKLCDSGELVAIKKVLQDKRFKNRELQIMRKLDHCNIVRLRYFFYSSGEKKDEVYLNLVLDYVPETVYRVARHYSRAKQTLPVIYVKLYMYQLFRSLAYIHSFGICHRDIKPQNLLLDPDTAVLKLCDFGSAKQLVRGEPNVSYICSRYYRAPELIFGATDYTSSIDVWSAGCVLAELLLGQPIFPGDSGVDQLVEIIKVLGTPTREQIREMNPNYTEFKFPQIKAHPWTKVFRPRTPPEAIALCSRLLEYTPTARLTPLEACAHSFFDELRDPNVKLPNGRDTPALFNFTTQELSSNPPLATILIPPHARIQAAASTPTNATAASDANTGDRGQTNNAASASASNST

HCT-116 [11] = test: Antitumor activity against human HCT116 cells xenografted in BALB/c nude mouse assessed as reduction in tumor size at 2.5 to 5 mg/kg, ip administered daily for 21 consecutive days; format: functional, organism-based
Summary of the method: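 Male BALB/c nude mice, 3–5 weeks old, inoculated subcutaneously with 1 × 10^7 HCT-116 cells. At about 75 mm³ tumor volume, randomized (n = 8/group) and dosed intraperitoneally daily. Volume by caliper as d² × D/2. At the end, tumors excised and weighed; inhibition = (Wcontrol − Wtreated)/Wcontrol × 100%.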

HCT-116 [12] = test: Inhibition of TGF-beta1-induced decrease in expression levels of E-cadherin protein in human HCT116 cells at 50 nM after 48 hrs by Western blot analysis; format: functional, cell-based; summary of the method: as §1
U-87 MG = test: Antiproliferative activity against human U87MG cells after 72 hrs in presence of ligustrazine by MTT assay; format: functional, cell-based, U-87MG ATCC
Summary of the method: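 Cells grown in RPMI 1640 with 10% FBS in 96-well plates overnight, then exposed to test agents in triplicate for 72 h. MTT (5 mg/mL stock) added for the last 4 h, formazan dissolved in DMSO, absorbance read at 570 nm. Inhibition = (1 − OD treated/OD control) × 100%.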

SMILES: Cc1nc(C)c(/C=C/C(=O)N2CCC=C(Cl)C2=O)nc1C
- inhibition [1]: Dose-dependent effect
- inhibition [2]: Active
- Activity [3]: Non-Toxic
- Activity (Mus musculus [4]): Non-Toxic
- inhibition (HCT-116 [5]): Dose-dependent effect
- survival at 336 h [6]: 0%
- inhibition (HCT-116 [7]): Dose-dependent effect
- LD50 at 336 h [8]: 148 mg/kg
- Activity (Mus musculus [9]): Non-Toxic
- inhibition [10]: Dose-dependent effect
- Activity (HCT-116 [11]): Active

SMILES: COc1cc(/C=C/C(=O)N2CCC=CC2=O)cc(OC)c1OC [PIPLARTINE]
- inhibition (HCT-116 [12]): Active
- IC50 (U-87 MG): 16.1 µM
